# Results reported in publication PMC9675722 (Cell chemical biology, 2022).
# How the values were obtained:
# ERK5 [1] = biological target: T1, ERK5 (Homo sapiens, UniProt Q13164); assay: KdELECT biochemical binding assay
# Outline: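 Binding constants to ERK5 were determined in an outsourced KdELECT kinase binding assay from an 11-point dose–response curve.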
# AURKA = biological target: T2, AURKA (Homo sapiens, UniProt O14965); assay: AURKA immunoblot in MOLT4 cells; type: cell-based; conditions: 5 hours
# T2 sequence (O14965 1-403): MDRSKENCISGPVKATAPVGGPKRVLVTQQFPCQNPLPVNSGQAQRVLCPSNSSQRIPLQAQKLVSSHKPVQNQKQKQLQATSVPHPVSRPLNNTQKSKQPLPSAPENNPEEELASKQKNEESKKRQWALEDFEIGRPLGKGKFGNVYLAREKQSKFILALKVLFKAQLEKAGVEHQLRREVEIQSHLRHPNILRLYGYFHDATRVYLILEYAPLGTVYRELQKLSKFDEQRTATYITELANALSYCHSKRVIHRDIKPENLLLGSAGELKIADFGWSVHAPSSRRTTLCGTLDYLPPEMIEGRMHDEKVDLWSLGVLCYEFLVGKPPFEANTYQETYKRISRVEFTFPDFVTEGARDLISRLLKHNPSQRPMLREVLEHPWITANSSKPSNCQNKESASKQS
# Outline: (§1)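 MOLT4 cells (RPMI, 10% heat-inactivated FBS, pen-strep, 37 °C, 5% CO2) were exposed to test compound at a range of concentrations for 5 h. Lysis was in M-PER with protease and phosphatase inhibitors, and lysates were BCA-normalised. Samples were run on 4–12% Bis-Tris gels and blotted to nitrocellulose. ERK5, BRD4, AURKA and actin antibodies were applied overnight at 4 °C. Detection was by IRDye secondaries. Blots are representative of 2–3 biological replicates.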
# BRD4 = BRD4 (Homo sapiens, UniProt O60885); assay: BRD4 immunoblot in MOLT4 cells; type: cell-based; conditions: 5 hours
# Outline: as §1
# IL-8 secretion = assay: IL-8 ELISA, LPS-stimulated HUVECs; type: cell-based, Human; conditions: LPS 10 μg/mL 6 hours
# Outline: (§2)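 HUVECs were seeded at 30,000–60,000 cells/well and pre-treated with test compound for 5 or 24 h. They were then stimulated with E. coli O111:B4 LPS at 10 μg/mL for 6 h. Secreted IL-6 or IL-8 in the supernatant was quantified by sandwich ELISA kits per the manufacturer. Statistics used two-way ANOVA with Bonferroni correction.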
# MOLT4 cells = assay: global quantitative TMT MS proteomics in MOLT4 cells; type: cell-based, Human; conditions: MOLT4, 100 nM, 5 hours, ~7,700 proteins quantified
# Outline: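 MOLT4 cells were treated for 5 h with test compound (250 nM, or 100 nM for one degrader) or DMSO (biological triplicate), then harvested by centrifugation. TMT-labelled tryptic peptides were analysed by LC-MS3 on an Orbitrap Fusion Lumos using a 190 min 6–27% acetonitrile gradient. Spectra were searched against Swissprot human. Proteins with ≥2 unique peptides were kept, and abundance relative to DMSO was computed by limma.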
# BT-474 cells = assay: CellTiter-Glo proliferation assay, BT-474; type: cell-based, Human; conditions: Homo sapiens, BT-474, 72 h, read-out: anti-proliferative EC50
# ERK5 [2] = biological target: T1, ERK5; assay: ERK5 degradation in HUVECs; type: cell-based
# Outline: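 HUVECs (pooled primary, in vascular cell basal medium with VEGF growth kit and pen-strep, 37 °C, 5% CO2) were treated with test compound for 5 or 24 h. Lysates were BCA-normalised and separated on 4–12% Bis-Tris gels, then transferred to nitrocellulose. ERK5 and actin were probed overnight at 4 °C with IRDye secondary detection. Blots are representative of 2 biological replicates.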
# [3] = system: IL-6 stimulated MM.1S cells; assay: IL-6-induced MM.1S proliferation; type: cell-based, Human; conditions: 500 nM and 1 μM, 5 nM IL-6, 3d
# Outline: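 MM.1S cells at 10,000 cells/well were pre-treated for 5 h with test compound at 500 nM or 1 μM. Recombinant human IL-6 (5 nM) was then added. After 72 h, proliferation was read by CellTiter-Glo. Data are mean with standard deviation of three biological replicates.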
# panel of 750 cell lines = assay: PRISM platform anti-proliferative screen; type: cell-based; conditions: read-out: IC50 values in PRISM screen
# IL-6 secretion = assay: IL-6 ELISA, LPS-stimulated HUVECs; type: cell-based, Human; conditions: LPS 10 μg/mL 6 hours
# Outline: as §2
# SNU-449 cells = assay: CellTiter-Glo proliferation assay, SNU-449; type: cell-based, Human; conditions: Homo sapiens, SNU-449, 72 h, read-out: anti-proliferative EC50
# MM.1S cells = assay: CellTiter-Glo proliferation assay, MM.1S basal; type: cell-based; conditions: Homo sapiens, MM1.S, 72 h, read-out: anti-proliferative EC50
# Outline: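 MM.1S cells, unstimulated, were grown in RPMI with 10% heat-inactivated FBS. They were plated at 500–1000 cells/well and exposed to test compound across a concentration series for 72 h. Viability was read by CellTiter-Glo luminescence. EC50 came from nonlinear regression curve fitting.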
# ERK5 [4] = biological target: T1, ERK5; assay: ERK5 degradation in MOLT4 cells; type: cell-based; conditions: 5 hours, 5 μM or greater
# panel of 468 kinases = assay: scanMAX KINOMEscan selectivity panel; type: binding; conditions: 1 μM
# T1 sequence (Q13164 whole entry): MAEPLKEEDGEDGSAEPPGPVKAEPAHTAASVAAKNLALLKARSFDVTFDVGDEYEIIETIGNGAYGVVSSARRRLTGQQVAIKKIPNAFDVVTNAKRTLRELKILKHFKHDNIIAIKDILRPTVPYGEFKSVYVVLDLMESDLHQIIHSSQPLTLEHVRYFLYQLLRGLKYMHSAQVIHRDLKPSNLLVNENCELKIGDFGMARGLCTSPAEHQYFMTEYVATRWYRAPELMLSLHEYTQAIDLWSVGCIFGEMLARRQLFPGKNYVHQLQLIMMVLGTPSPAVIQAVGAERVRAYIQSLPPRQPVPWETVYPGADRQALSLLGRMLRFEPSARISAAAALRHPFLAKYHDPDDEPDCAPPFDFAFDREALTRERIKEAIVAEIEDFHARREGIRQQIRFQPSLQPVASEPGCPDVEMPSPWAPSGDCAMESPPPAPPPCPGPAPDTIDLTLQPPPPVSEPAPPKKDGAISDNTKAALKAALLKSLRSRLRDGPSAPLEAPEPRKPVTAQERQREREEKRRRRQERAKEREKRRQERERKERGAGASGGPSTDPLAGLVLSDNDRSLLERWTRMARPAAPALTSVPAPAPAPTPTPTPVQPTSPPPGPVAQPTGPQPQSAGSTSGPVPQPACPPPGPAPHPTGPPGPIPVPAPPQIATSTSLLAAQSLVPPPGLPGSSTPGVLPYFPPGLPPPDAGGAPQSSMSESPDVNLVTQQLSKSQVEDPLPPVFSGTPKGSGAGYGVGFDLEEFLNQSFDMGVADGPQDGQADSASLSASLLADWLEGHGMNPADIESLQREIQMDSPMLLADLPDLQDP
smiles,measurement,setting,value
"Cc1ncsc1-c1ccc([C@H](C)NC(=O)[C@@H]2C[C@@H](O)CN2C(=O)[C@@H](NC(=O)CCCCCN2CCN(c3ccc4c(C5CCN(C(=O)c6ccc(OC(F)(F)F)cc6N)CC5)ncnc4c3)CC2)C(C)(C)C)cc1 [INY-06-061, (2S,4R)-1-((S)-2-(6-(4-(4-(1-(2-amino-4-(trifluoromethoxy)benzoyl)piperidin-4-yl)quinazolin-7-yl)piperazin-1-yl)hexanamido)-3,3-dimethylbutanoyl)-4-hydroxy-N-((S)-1-(4-(4-methylthiazol-5-yl)phenyl)ethyl)pyrrolidine-2-carboxamide]",Kd,ERK5 [1],0.012 µM
same,AURKA protein levels,AURKA,did not destabilize
same,BRD4 protein levels,BRD4,did not destabilize
same,IL-8 secretion upon LPS stimulation,IL-8 secretion; 5-hour pre-treatment,did not significantly suppress
same,IL-8 secretion upon LPS stimulation,IL-8 secretion; 24-hour pre-treatment,no effect
same,"proteins significantly downregulated, proteomics",MOLT4 cells,ERK5 (MAPK7) was the only protein whose abundance was significantly downregulated
same,EC50,BT-474 cells,> 20 µM
same,ERK5 protein level,"ERK5 [2]; 1 μM, 5-hour treatment",potent downregulation of ERK5
same,ERK5 degradation,ERK5 [2]; 24 hours,maintained for 24 hours
same,effect on IL-6-induced proliferation,[3],no effect
same,IC50,panel of 750 cell lines,> 1 µM
same,IL-6 secretion upon LPS stimulation,IL-6 secretion; 5-hour pre-treatment,did not significantly suppress
same,IL-6 secretion upon LPS stimulation,IL-6 secretion; 24-hour pre-treatment,no effect
same,EC50,SNU-449 cells,> 20 µM
same,EC50,MM.1S cells,6 µM
same,ERK5 degradation at high concentration (hook effect),ERK5 [4],diminished ERK5 degradation
same,potential off-target kinases,panel of 468 kinases,"weak inhibition of potential off-targets (AXL, CDK19, SgK110, CDKL2, and AURKC)"
same,biochemical selectivity profile across the kinome,panel of 468 kinases; 468 kinases,high selectivity for ERK5
